GalR3 antagonist: antagonists of human GalR3; 360,000 tested, 0.44% active; inhibition, % at 3 µM; HEK293 GalR3-CNG cAMP membrane potential fluorescence; galR3 body fused to GalR1 C-terminus; O60755;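 active means inhibition above the screen-wide average plus 3 SD, cut at about 13% in these data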;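 further: forskolin and galanin both at EC90 stimulate the cells; cAMP rise reported by CNG channel membrane potential dye signal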
Target sequence (O60755 1-299 limits assumed): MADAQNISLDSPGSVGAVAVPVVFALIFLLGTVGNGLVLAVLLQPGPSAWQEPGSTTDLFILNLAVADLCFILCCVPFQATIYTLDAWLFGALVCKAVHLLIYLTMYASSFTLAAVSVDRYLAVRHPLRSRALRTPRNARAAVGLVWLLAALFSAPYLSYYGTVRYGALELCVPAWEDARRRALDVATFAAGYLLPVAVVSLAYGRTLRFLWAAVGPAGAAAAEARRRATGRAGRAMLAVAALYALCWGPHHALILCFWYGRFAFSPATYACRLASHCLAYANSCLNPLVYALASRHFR
OX1R antag-1: blocks the human orexin 1 receptor. AID 485270. 330,000 tested, 1.8% active. OX1R-expressing cells, FRET antagonist read-out. inhibition, % at 6.6 µM; in the data active means inhibition mostly above about 38%, no sharp cut-off; inactive means mostly below about 40%
GPR7 antag: antagonists of human GPR7 (neuropeptides B/W receptor 1); P48145; GPR7-expressing cells, fluorescence antagonist assay; inhibition, % at 4.4 µM; 290,000 tested, 1.1% active; AID 1861; in the data active means inhibition above about 16%, passing the limit was not always enough;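 further: cells stimulated with the agonist NPW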
CHO parental Ca: signal in parental CHO cells, OX1R antagonist counter-screen | parental CHO-K1, ATP-induced calcium, Fluo-8 fluorescence | inhibition, % at 5.6 µM | 330,000 tested, 0.63% active | AID 463079;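 active means inhibition above that plate's mean sample inhibition plus 3 SD, cut at about 26% in these data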
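Test system: parental CHO cells; detection: calcium-sensitive Fluo-8 fluorescence; evaluation: percent inhibition of calcium signal; also added: ATP as calcium-mobilizing challenge; repeats: one well per compound; control set: ATP-challenged DMSO wells low, unchallenged DMSO wells high; compound: single nominal dose of 5.6 µM per compound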
OX1R antag-2: blocks the human orexin 1 receptor; AID 434989; O43613; 330,000 tested, 0.43% active; inhibition, % at 5 µM; CHO/OX1R cells, Fluo-8 calcium fluorescence, orexin A;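 active means inhibition above its plate's threshold, mean inhibition of all tested compounds on the plate plus 3 SD, cut at about 37% in these data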
GPR7 antag cf: human GPR7 antagonism, confirmation assay; GPR7-expressing cells, calcium fluorescence antagonist mode; shares compounds with GPR7 antag; inhibition, % at 4.4 µM; 2,400 tested, 52% active; AID 1952; in the data active means inhibition above about 24%;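 further: stimulated with the GPR7 agonist NPW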
MCHR1 antag: MCHR1 (human) antagonism in GPR7 counter-screen; MCHR1-expressing cells, fluorescence antagonist assay; shares compounds with GPR7 antag; 2,400 tested, 62% active; inhibition, % at 4.4 µM; in the data active means inhibition above about 22%
A number is an active result; – = inactive; · = not tested or not shown. Rows were chosen to be rich in hits. Some 3.1% of all compounds tested hit in one or more screens of this group.

SMILES | GalR3 antagonist | OX1R antag-1 | GPR7 antag | CHO parental Ca | OX1R antag-2 | GPR7 antag cf | MCHR1 antag
Cc1nc(-c2ccc(S(=O)(=O)N3CCOCC3)cc2)cs1 | – | – | 27 | – | – | – | –
CS(=O)c1nc(-c2ccc(Br)cc2)cc(-c2ccccc2)c1C#N (stereo unspecified) | – | – | 54 | 84 | 81 | 97 | 101
O=C(Nc1cccc(-c2cn3cccnc3n2)c1)c1cccs1 | – | – | – | – | – | · | ·
CC1=CC2=NC(=O)/C(=C\c3cc(C)n(-c4ccccc4F)c3C)C(=N)N2O1 | – | – | – | – | – | · | ·
COCc1cc(N2CCN(C(=O)OC(C)(C)C)C[C@@H]2C)ccc1Br | – | · | · | · | · | · | ·
CCOc1ccc(-n2c(-c3ccc(OC)cc3)c[n+]3c2CCCCC3)cc1 | 56 | – | 36 | – | – | 55 | 49
Cc1cccc2cc(CN(Cc3ccccc3)C(=S)NCCCN(C)C)c(=O)[nH]c12 | – | – | 53 | – | – | 48 | 28
CCC(CC)c1nc(C#N)c(NCc2ccccc2)o1 | – | – | 31 | – | – | – | 28
Cc1nnc(SCC(=O)Nc2c(Cl)cccc2Cl)n(N)c1=O | – | – | · | – | – | · | ·
CC(=O)c1ccc(NC(=O)COC(=O)c2ccc(F)cc2F)cc1 | – | – | – | – | – | · | ·
COc1ccc(Cl)c(N2CCN(CCCNC(=O)Nc3ccc(C)cc3)CC2)c1 | – | – | 31.3 | – | – | – | 42.1
O=C(N[C@H](C(=O)O)c1ccccc1)C1CCC(Cn2nnc3ccccc3c2=O)CC1 (stereo partly specified) | · | – | – | – | – | · | ·
COCc1[nH]nc2c1C(c1cccc(C(F)(F)F)c1)N(c1ccccc1)C2=O (stereo unspecified) | – | · | · | · | · | · | ·
O=C(CCS(=O)(=O)c1ccccc1)Nc1ncc([N+](=O)[O-])s1 | – | – | – | – | – | · | ·
C[C@@H]1CNC(=O)c2c(C(=O)N(C)Cc3ccccc3)ncn21 | – | · | · | · | · | · | ·
CCOc1ccccc1N1CC(C(=O)Nc2ccc(S(=O)(=O)N3CCCCC3)cc2)CC1=O (stereo unspecified) | – | – | · | – | – | · | ·
COc1ccc(CC(Cc2ccc(OC)c(OC)c2)NC=O)cc1OC | – | · | · | · | · | · | ·
COCCN=C1N[C@@H](c2ccc(Br)cc2)C(C(=O)OC)=C(C)N1Cc1ccccc1 | – | – | 48.5 | – | – | 65.0 | 41.2
COc1ccccc1C(=O)N(CCC1CCCN1C)c1nc2ccccc2s1 (stereo unspecified) | – | – | 24 | – | – | 26 | –
Cc1cc(N2CCCCC2)nc(N)n1 | – | – | 43 | – | – | 53 | 75
COc1cccc(CN(C)C(=O)c2ccc(NC(=O)CC3SC(N4CCCC4)=NC3=O)cc2)c1OC (stereo unspecified) | – | – | · | – | – | · | ·
O=C(Nc1ccn(CCCNCC(c2ccccc2)c2ccccc2)c(=O)n1)OCc1ccccc1 | – | · | · | · | · | · | ·
COCc1cc(N2CCNC[C@@H]2C)ccc1N1C[C@@H](C)O[C@@H](C)C1 | – | · | · | · | · | · | ·
O=C(COc1ccc([N+](=O)[O-])cc1)NCCC1=CCCCC1 | – | – | 29 | – | – | 31 | –
COc1cc(C(=O)NCc2nnc(SCC(=O)N3CCc4ccccc43)o2)cc(OC)c1OC | – | – | 30 | – | – | – | –
SMILES | GalR3 antagonist | OX1R antag-1 | GPR7 antag | CHO parental Ca | OX1R antag-2 | GPR7 antag cf | MCHR1 antag
CCCCn1c(N)c(N(CC)C(=O)CSc2nnnn2-c2cc(C)ccc2C)c(=O)[nH]c1=O | – | – | 23 | – | – | – | –
NC(=O)Nc1ccc(C(=O)OCC(=O)c2c[nH]c3ccccc23)cc1 | – | – | · | – | – | · | ·
Cc1nonc1C(=O)N1CCCC(Nc2ccc(C(C)C)cc2)C1 (stereo unspecified) | – | – | 25 | – | – | – | 26
Cc1nnc2sc(SCC(=O)N3CCc4ccccc43)nn2c1=O | – | · | · | · | · | · | ·
CC(C)C(OC(=O)c1cccs1)C(=O)NCc1cccs1 (stereo unspecified) | – | – | 37 | – | – | – | –
NC(=O)C1(Nc2ccccc2)CCCC1 | – | · | · | · | · | · | ·
CC(=O)c1nn(-c2cccc(Br)c2)cc1C(=O)c1ccccc1 | – | – | – | – | – | · | ·
O=C(Nc1ccccc1)Nc1ccc2snnc2c1 | – | 86 | 25 | – | – | 27 | 60
